According to ChEMBL document CHEMBL1212911, “Identification of potent and selective amidobipyridyl inhibitors of protein kinase D” (J Med Chem, 2010):

Columns and labels:
[1] = target: T1, Serine/threonine-protein kinase D2 (Homo sapiens, UniProt Q9BZL6); assay: Inhibition of PKD2 by TR-FRET assay
T1 sequence (Q9BZL6 whole entry): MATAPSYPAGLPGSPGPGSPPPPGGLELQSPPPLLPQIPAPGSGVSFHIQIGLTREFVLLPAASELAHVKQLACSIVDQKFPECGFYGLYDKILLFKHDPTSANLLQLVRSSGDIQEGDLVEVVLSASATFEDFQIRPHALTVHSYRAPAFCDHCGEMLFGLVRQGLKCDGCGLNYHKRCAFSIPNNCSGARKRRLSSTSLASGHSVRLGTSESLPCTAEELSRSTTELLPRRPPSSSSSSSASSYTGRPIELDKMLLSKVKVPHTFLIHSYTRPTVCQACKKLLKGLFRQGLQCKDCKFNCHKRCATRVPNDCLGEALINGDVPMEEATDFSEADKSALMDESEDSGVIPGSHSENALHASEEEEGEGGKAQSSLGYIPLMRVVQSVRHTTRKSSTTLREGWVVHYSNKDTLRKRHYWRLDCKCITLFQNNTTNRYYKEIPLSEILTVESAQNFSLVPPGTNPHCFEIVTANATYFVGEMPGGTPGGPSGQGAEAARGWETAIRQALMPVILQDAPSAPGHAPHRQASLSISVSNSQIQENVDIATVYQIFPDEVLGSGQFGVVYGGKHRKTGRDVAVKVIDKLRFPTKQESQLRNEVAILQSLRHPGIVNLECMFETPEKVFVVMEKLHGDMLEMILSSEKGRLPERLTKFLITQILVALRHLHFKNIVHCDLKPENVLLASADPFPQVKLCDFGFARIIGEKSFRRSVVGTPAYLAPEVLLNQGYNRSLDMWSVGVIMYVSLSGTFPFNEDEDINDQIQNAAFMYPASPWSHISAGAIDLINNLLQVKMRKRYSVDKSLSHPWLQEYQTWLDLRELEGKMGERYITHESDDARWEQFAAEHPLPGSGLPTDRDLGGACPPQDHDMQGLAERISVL

[2] = Clearance in Sprague-Dawley rat at 2 mg/kg, iv and 5 mg/kg, po; assay type: ADME, organism-based; conditions: in vivo
Method in brief: (§1)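 Rats dosed iv 2 mg/kg (n = 2) or po 5 mg/kg (n = 3) in 10% NMP, 10% Cremophor, 80% pH 4.63 buffer. PK parameters derived from iv dosing, reported as mean ± SD.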

[3] = Volume of distribution at steady state in Sprague-Dawley rat at 2 mg/kg, iv and 5 mg/kg, po; assay type: ADME, organism-based; conditions: in vivo, read-out: Vdss; method in brief: as §1
[4] = Half life in rats after 2 mg/kg intravenous dose; assay type: ADME, organism-based; set-up: dose 2 mg/kg, route intravenous; conditions: Sprague-Dawley, rat, in vivo; method in brief: as §1
[5] = target: T2, Protein kinase C epsilon type (Homo sapiens) (UniProt Q02156); assay: Inhibition of PKCepsilon; conditions: concentration not given here
T2 sequence (whole entry): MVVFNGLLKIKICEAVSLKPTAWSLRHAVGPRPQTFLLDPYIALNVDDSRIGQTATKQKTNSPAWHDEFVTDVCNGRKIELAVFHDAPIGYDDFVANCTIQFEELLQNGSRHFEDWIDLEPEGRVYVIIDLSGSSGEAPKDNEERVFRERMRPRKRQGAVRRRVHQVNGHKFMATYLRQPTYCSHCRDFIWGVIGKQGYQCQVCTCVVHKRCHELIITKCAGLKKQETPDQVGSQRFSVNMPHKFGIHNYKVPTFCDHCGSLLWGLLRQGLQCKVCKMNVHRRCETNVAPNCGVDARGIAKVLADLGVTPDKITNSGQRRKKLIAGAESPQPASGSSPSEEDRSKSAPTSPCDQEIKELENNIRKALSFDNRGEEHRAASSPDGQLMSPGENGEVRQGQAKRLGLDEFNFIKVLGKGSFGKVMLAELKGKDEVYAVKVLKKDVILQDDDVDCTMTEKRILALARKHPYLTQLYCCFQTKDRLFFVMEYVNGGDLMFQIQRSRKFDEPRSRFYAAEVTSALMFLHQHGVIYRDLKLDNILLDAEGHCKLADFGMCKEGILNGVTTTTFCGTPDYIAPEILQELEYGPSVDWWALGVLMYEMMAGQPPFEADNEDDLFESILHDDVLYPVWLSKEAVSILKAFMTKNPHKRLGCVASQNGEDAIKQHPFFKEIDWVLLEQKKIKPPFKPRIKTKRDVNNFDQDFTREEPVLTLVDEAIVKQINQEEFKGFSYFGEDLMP

[6] = AUC (0 to 8 hrs) in Dahl salt-sensitive rat at 50 mg/kg, sc; assay type: ADME, organism-based; set-up: time < 8 hr, dose 50 mg/kg, route subcutaneous; conditions: plasma
Method in brief: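 Dahl salt-sensitive rats given 50 mg/kg sc in 10% 1 N HCl, 90% Captisol in pH buffer (10%). Plasma exposure followed over time to give AUC.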

[7] = Drug level in Dahl salt-sensitive rat left ventricle at 5 mg/kg, sc qd; conditions: in vivo, read-out: Drug uptake

Q: What does the source list for `NC(=O)c1cc(-c2ccnc(NC3CCCCC3)c2)nc(N2CCNCC2)c1`?
A: IC50 [1]: 9 nM; clearance [2]: 97 mL/min/kg; Vd [3]: 22 L/kg; half-life [4]: 3.8 h; inhibition [5]: -3%; AUC(0-t) at 8 h [6]: 25.8 µM·h; concentration [7]: 12 µM
